Measured values: ChEMBL document CHEMBL1121906, “2-(Aminomethyl)phenols, a new class of saluretic agents. 2. Synthesis and pharmacological properties of the 5-aza isostere of 2-(aminomethyl)-4-(1,1-dimethylethyl)-6-iodophenol” (1981)
Where “and” joins values, the source holds several entries; their conditions need not be identical. Equal entries are not always repeated.

Columns and labels:
Rattus norvegicus [1] = assay: The saluretic(K+) effect of compound was measured in rats after oral administration at 81 mg/kg dose; K+mequiv*100/cage=14; assay type: functional
Rattus norvegicus [2] = assay: Mean arterial pressure was measured in hypertensive rat at dose of 20 mg/kg, po; assay type: functional, Artery
In short: (§1)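 Spontaneously hypertensive rats received the compound orally. The read-out was the maximum fall in mean arterial pressure (mmHg ± SE) and the duration of effect in hours. The number of rats varied by treatment, and the protocol follows an earlier report.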

Canis familiaris [3] = assay: The saluretic(K+) effect of compound was measured in dogs after iv administration at 3 mg/kg dose; K+mequiv/min=20; assay type: functional, Canis lupus familiaris
Rattus norvegicus [4] = assay: The saluretic(Cl-) effect of compound was measured in rats after oral administration at 81 mg/kg dose; Cl-mequiv*100/cage=14; assay type: functional
Rattus norvegicus [5] = assay: The saluretic(Cl-) effect of compound was measured in rats after oral administration at 3 mg/kg dose; Cl-mequiv*100/cage=14; assay type: functional
Rattus norvegicus [6] = assay: The saluretic(K+) effect of compound was measured in rats after oral administration at 3 mg/kg dose; K+mequiv*100/cage=14; assay type: functional
Rattus norvegicus [7] = assay: The saluretic(K+) effect of compound was measured in rats after oral administration at 27 mg/kg dose; K+mequiv*100/cage=14; assay type: functional
Rattus norvegicus [8] = assay: The saluretic(Cl-) effect of compound was measured in rats after oral administration at 27 mg/kg dose; Cl-mequiv*100/cage=14; assay type: functional
Canis familiaris [9] = assay: The saluretic(Na+) effect of compound was measured in dogs after iv administration at 3 mg/kg dose; Na+ mequiv/min=279; assay type: functional, Canis lupus familiaris
Canis familiaris [10] = assay: The saluretic(Cl-) effect of compound was measured in dogs after iv administration at 3 mg/kg dose; Cl-mequiv/min=303; assay type: functional, Canis lupus familiaris
Rattus norvegicus [11] = species on record: Rattus norvegicus; assay: Duration of effect was measured in hypertensive rat; assay type: functional; in short: as §1
Canis familiaris [12] = assay: The saluretic(K+) effect of compound was measured in dogs after iv administration at 5 mg/kg dose; K+mequiv/min=20
Rattus norvegicus [13] = assay: The saluretic(K+) effect of compound was measured in rats after oral administration at 3 mg/kg dose; assay type: functional
Rattus norvegicus [14] = species on record: Rattus norvegicus; assay: Duration of effect was measured in hypertensive rat.; assay type: functional; in short: as §1
Rattus norvegicus [15] = assay: Saluretic(Na+) effect of compound was measured in rats after oral administration at 3 mg/kg dose; Na+ mequiv*100/cage; assay type: functional
Canis familiaris [16] = assay: The saluretic(Cl-) effect of compound was measured in dogs after iv administration at 5 mg/kg dose; Cl-mequiv/min=303
Rattus norvegicus [17] = assay: The saluretic(Cl-) effect of compound was measured in rats after oral administration at 3 mg/kg dose; assay type: functional
Rattus norvegicus [18] = assay: The saluretic(K+) effect of compound was measured in rats after oral administration at 81 mg/kg dose.; assay type: functional
Rattus norvegicus [19] = assay: The saluretic (Na+)effect of compound was measured in rats after oral administration at 81 mg/kg dose; assay type: functional
Rattus norvegicus [20] = assay: The saluretic(Na+) effect of compound was measured in rats after oral administration at 27 mg/kg dose; Na+ mequiv*100/cage; assay type: functional
Canis familiaris [21] = assay: The saluretic(Na+) effect of compound was measured in dogs after iv administration at 5 mg/kg dose; Na+ mequiv/min=279
Rattus norvegicus [22] = assay: The saluretic (Na+) effect of compound was measured in rats after oral administration at 27 mg/kg dose; Na+ mequiv*100/cage; assay type: functional
Rattus norvegicus [23] = assay: The saluretic(Cl-) effect of compound was measured in rats after oral administration at 81 mg/kg dose.; assay type: functional
Rattus norvegicus [24] = assay: The saluretic(Cl-) effect of compound was measured in rats after oral administration at 9 mg/kg dose; Cl-mequiv*100/cage=14; assay type: functional
Rattus norvegicus [25] = assay: The saluretic (Na+) effect of compound was measured in rats after oral administration at 9 mg/kg dose; Na+ mequiv*100/cage; assay type: functional
Rattus norvegicus [26] = assay: The saluretic(K+) effect of compound was measured in rats after oral administration at 9 mg/kg dose; K+mequiv*100/cage=14; assay type: functional
Rattus norvegicus [27] = assay: The saluretic (Na+) effect of compound was measured in rats after oral administration at 81 mg/kg dose; Na+ mequiv*100/cage; assay type: functional
Canis familiaris [28] = assay: The saluretic(Na+) effect of compound was measured in dogs after iv administration at 2 mg/kg dose; Na+ mequiv/min=279; assay type: functional, Canis lupus familiaris
Canis familiaris [29] = assay: The saluretic(K+) effect of compound was measured in dogs after iv administration at 2 mg/kg dose; K+mequiv/min=20; assay type: functional, Canis lupus familiaris
Canis familiaris [30] = assay: The saluretic(Cl-) effect of compound was measured in dogs after iv administration; Cl-mequiv/min=303
Rattus norvegicus [31] = assay: The saluretic(Cl-) effect of compound was measured in rats after oral administration at 3 mg/kg dose; Cl- mequiv x 100/cage =14; assay type: functional
Rattus norvegicus [32] = assay: Saluretic(Na+) effect of compound was measured in rats after oral administration at 3 mg/kg dose; Na+ mequiv x 100/cage; assay type: functional
Rattus norvegicus [33] = assay: Mean arterial pressure was measured in hypertensive rat at dose of 20 mg/kg, ip; details: route intraperitoneal
Rattus norvegicus [34] = assay: The saluretic(K+) effect of compound was measured in rats after oral administration at 3 mg/kg dose; K+ mequiv x 100/cage=14; assay type: functional

| SMILES | Diuretic effects (Rattus norvegicus [1]) | Max fall (Rattus norvegicus [2]; dose 20 mg/kg) [mmHg] | Diuretic effects (Canis familiaris [3]) | Diuretic effects (Rattus norvegicus [4]) | Diuretic effects (Rattus norvegicus [5]) | Diuretic effects (Rattus norvegicus [6]) | Diuretic effects (Rattus norvegicus [7]) | Diuretic effects (Rattus norvegicus [8]) | Diuretic effects (Canis familiaris [9]) | Diuretic effects (Canis familiaris [10]) | Diuretic effects (Rattus norvegicus [15]) | Diuretic effects (Rattus norvegicus [22]) | Diuretic effects (Rattus norvegicus [8]; 27 mg/kg) | Diuretic effects (Rattus norvegicus [24]) | Diuretic effects (Rattus norvegicus [25]) | Diuretic effects (Rattus norvegicus [26]) | Diuretic effects (Rattus norvegicus [27]) | also measured |
| --- | --- | --- | --- | --- | --- | --- | --- | --- | --- | --- | --- | --- | --- | --- | --- | --- | --- | --- |
| NS(=O)(=O)c1cc2c(cc1Cl)NCNS2(=O)=O [HYDROCHLOROTHIAZIDE] | 37 | 25 | 33 | 143 | 154 | 34 | 34 | 156 | 166 | 156 | – | – | – | – | – | – | – | Duration (Rattus norvegicus [11]): <8 h and 12 h |
| CC(C)(C)c1cc(CN)c(O)c(I)n1 | – | 13 | – | – | – | – | – | – | – | – | 178 | 276 | 351 and 444 | – | – | – | – | Diuretic effects (Canis familiaris [12]): 48; Diuretic effects (Rattus norvegicus [13]): 51; Duration (Rattus norvegicus [14]): >24 h; Diuretic effects (Canis familiaris [16]): 729; Diuretic effects (Rattus norvegicus [17]): 279; Diuretic effects (Rattus norvegicus [18]): 108; Diuretic effects (Rattus norvegicus [19]): 330; Diuretic effects (Rattus norvegicus [20]): 276; Diuretic effects (Canis familiaris [21]): 611; Diuretic effects (Rattus norvegicus [7]; 27 mg/kg): 63 and 83; Diuretic effects (Rattus norvegicus [23]): 528 |
| CC(C)(C)c1cc(I)c(O)c(CN)c1 | 99 | – | 66 | 489 | 211 | 51 | 88 | 435 | 716 | 822 | 146 | 319 | – | 364 | 270 | 77 | 351 | Max fall (Rattus norvegicus [2]; dose 0.312 mg/kg, in the assay text read “0.312 mg/kg” for “20 mg/kg”): 26 mmHg |
| NS(=O)(=O)c1cc(C(=O)O)c(NCc2ccco2)cc1Cl [FUROSEMIDE] | 77 | – | – | – | – | – | 55 | – | – | – | – | 125 | 213 and 370 | 22 | 7 | 14 | 244 | Max fall (Rattus norvegicus [2]; dose 30 mg/kg, in the assay text read “30 mg/kg” for “20 mg/kg”): 12 mmHg; Diuretic effects (Canis familiaris [28]): 960; Diuretic effects (Canis familiaris [29]): 141; Diuretic effects (Canis familiaris [30]): 1081 |
| CC(C)(C)c1cc(CN)c(O)cn1 | 23 | – | 20 | 98 | – | – | 15 | 37 | 279 | 303 | – | 22 | – | 11 | 8 | 7 | 63 | Diuretic effects (Rattus norvegicus [31]): 14; Diuretic effects (Rattus norvegicus [32]): 14; Max fall (Rattus norvegicus [33]): 12 mmHg; Diuretic effects (Rattus norvegicus [34]): 14 |
